# From ChEMBL document CHEMBL2040809, “Synthesis and biological activity evaluation of cytidine-5'-deoxy-5-fluoro-N-[(alkoxy/aryloxy)] carbonyl-cyclic 2',3'-carbonates” (Eur J Med Chem, 2012)
# Assays:
# L1210 [1] = assay: Antitumor activity against mouse L1210 cells xenografted in BDF-1 mouse assessed as increase in mean survival time at 0.080 mmol/kg, po administered 5 days in a week for 3 weeks
# Salmonella typhimurium [2] = assay: Mutagenic activity in Salmonella typhimurium TA1537 at 0.312 to 5 mg/plate measured after incubation of upside down for 48 hrs in presence of liver S9 mixture; type: toxicity, organism-based; conditions: salmonella enterica subsp. enterica serovar typhimurium, s9, 48 h
# Method in brief: (§1)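 Plate incorporation trial (Trial I) with histidine-dependent auxotrophs. Revertant colonies are counted against the concurrent vehicle control. Each dose and each control, including negative, vehicle and positive reference mutagens, run in triplicate plates.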
# Salmonella typhimurium [3] = assay: Mutagenic activity in Salmonella typhimurium TA100 at 0.312 to 5 mg/plate measured after incubation of upside down for 48 hrs in absence of liver S9 mixture; type: toxicity, organism-based; conditions: salmonella enterica subsp. enterica serovar typhimurium
# Method in brief: as §1
# Salmonella typhimurium [4] = assay: Mutagenic activity in Salmonella typhimurium TA100 at 0.312 to 5 mg/plate preincubated for 20 mins before addition in absence of liver S9 mixture; type: toxicity, organism-based; conditions: salmonella enterica subsp. enterica serovar typhimurium
# Method in brief: (§2)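 Pre-incubation trial (Trial II) with histidine-dependent auxotrophs. Test solution is pre-incubated with bacterial suspension and S9 mix (10% v/v) or substitution buffer before plating on selective agar. Revertant colonies are counted against the concurrent vehicle control. Triplicate plates per dose and per control (negative, vehicle, positive reference mutagens).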
# L1210 [5] = assay: Antitumor activity against mouse L1210 cells xenografted in BDF-1 mouse assessed as increase in mean survival time at 0.16 mmol/kg, po administered 5 days in a week for 3 weeks
# Salmonella typhimurium [6] = assay: Mutagenic activity in Salmonella typhimurium TA1535 at 0.312 to 5 mg/plate preincubated for 20 mins before addition in presence of liver S9 mixture; type: toxicity, organism-based; conditions: salmonella enterica subsp. enterica serovar typhimurium
# Method in brief: as §2
# Salmonella typhimurium [7] = assay: Mutagenic activity in Salmonella typhimurium TA1537 at 0.312 to 5 mg/plate preincubated for 20 mins before addition in presence of liver S9 mixture; type: toxicity, organism-based; conditions: salmonella enterica subsp. enterica serovar typhimurium
# Method in brief: as §2
# Salmonella typhimurium [8] = assay: Mutagenic activity in Salmonella typhimurium TA98 at 0.312 to 5 mg/plate measured after incubation of upside down for 48 hrs in presence of liver S9 mixture; type: toxicity, organism-based; conditions: salmonella enterica subsp. enterica serovar typhimurium, s9, 48 h
# Method in brief: as §1
# Salmonella typhimurium [9] = assay: Mutagenic activity in Salmonella typhimurium TA1537 at 0.312 to 5 mg/plate measured after incubation of upside down for 48 hrs in absence of liver S9 mixture; type: toxicity, organism-based; conditions: salmonella enterica subsp. enterica serovar typhimurium
# Method in brief: as §1
# Salmonella typhimurium [10] = assay: Mutagenic activity in Salmonella typhimurium TA1535 at 0.312 to 5 mg/plate measured after incubation of upside down for 48 hrs in absence of liver S9 mixture; type: toxicity, organism-based; conditions: salmonella enterica subsp. enterica serovar typhimurium
# Method in brief: as §1
# Salmonella typhimurium [11] = assay: Mutagenic activity in Salmonella typhimurium TA102 at 0.312 to 5 mg/plate preincubated for 20 mins before addition in presence of liver S9 mixture; type: toxicity, organism-based; conditions: salmonella enterica subsp. enterica serovar typhimurium
# Method in brief: as §2
# Salmonella typhimurium [12] = assay: Mutagenic activity in Salmonella typhimurium TA102 at 0.312 to 5 mg/plate measured after incubation of upside down for 48 hrs in presence of liver S9 mixture; type: toxicity, organism-based; conditions: salmonella enterica subsp. enterica serovar typhimurium, s9, 48 h
# Method in brief: as §1
# Salmonella typhimurium [13] = assay: Mutagenic activity in Salmonella typhimurium TA1535 at 0.312 to 5 mg/plate measured after incubation of upside down for 48 hrs in presence of liver S9 mixture; type: toxicity, organism-based; conditions: salmonella enterica subsp. enterica serovar typhimurium, s9, 48 h
# Method in brief: as §1
# Salmonella typhimurium [14] = assay: Mutagenic activity in Salmonella typhimurium TA1537 at 0.312 to 5 mg/plate preincubated for 20 mins before addition in absence of liver S9 mixture; type: toxicity, organism-based; conditions: salmonella enterica subsp. enterica serovar typhimurium
# Method in brief: as §2
# NCI-H69 = assay: Cytotoxicity against human NCI-H69 cells after 3 days MTT assay; type: functional, cell-based; conditions: NCI-H69, 72 h
# Method in brief: (§3)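 Cells held as monolayers in DMEM with 10% supplement. Seeded in 96-well plates on day 0 at densities set by doubling time: 1 × 10⁴/mL for HeLa and NCI-69, 2 × 10⁴/mL for MCF-7, 3 × 10⁴/mL for PZ-HPV-7. Five dilutions (10⁻⁸–5 × 10⁻⁶ mol/l), freshly prepared, added for 72 h. Growth read by MTT (succinate dehydrogenase activity); IC50 derived.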
# Salmonella typhimurium [15] = assay: Mutagenic activity in Salmonella typhimurium TA102 at 0.312 to 5 mg/plate preincubated for 20 mins before addition in absence of liver S9 mixture; type: toxicity, organism-based; conditions: salmonella enterica subsp. enterica serovar typhimurium
# Method in brief: as §2
# Salmonella typhimurium [16] = assay: Mutagenic activity in Salmonella typhimurium TA100 at 0.312 to 5 mg/plate preincubated for 20 mins before addition in presence of liver S9 mixture; type: toxicity, organism-based; conditions: salmonella enterica subsp. enterica serovar typhimurium
# Method in brief: as §2
# [17] = Toxicity in po dosed BDF-1 mouse administered qd for 28 days; type: organism-based; conditions: in vivo
# HeLa = assay: Cytotoxicity against human HeLa cells after 3 days MTT assay; type: functional, cell-based; conditions: 72 h
# Method in brief: as §3
# Salmonella typhimurium [18] = assay: Mutagenic activity in Salmonella typhimurium TA98 at 0.312 to 5 mg/plate preincubated for 20 mins before addition in absence of liver S9 mixture; type: toxicity, organism-based; conditions: salmonella enterica subsp. enterica serovar typhimurium
# Method in brief: as §2
# Salmonella typhimurium [19] = assay: Mutagenic activity in Salmonella typhimurium TA1535 at 0.312 to 5 mg/plate preincubated for 20 mins before addition in absence of liver S9 mixture; type: toxicity, organism-based; conditions: salmonella enterica subsp. enterica serovar typhimurium
# Method in brief: as §2
# MCF7 = assay: Cytotoxicity against human MCF7 cells after 3 days MTT assay; type: functional, cell-based; conditions: MCF7, 72 h
# Method in brief: as §3
# [20] = Cytotoxicity against human PZ-HPV-7 cells after 3 days MTT assay; type: functional, cell-based; conditions: 72 h
# Method in brief: as §3
# [21] = Toxicity in po dosed BDF-1 mouse; type: organism-based; conditions: in vivo
# Salmonella typhimurium [22] = assay: Mutagenic activity in Salmonella typhimurium TA102 at 0.312 to 5 mg/plate measured after incubation of upside down for 48 hrs in absence of liver S9 mixture; type: toxicity, organism-based; conditions: salmonella enterica subsp. enterica serovar typhimurium
# Method in brief: as §1
# Salmonella typhimurium [23] = assay: Mutagenic activity in Salmonella typhimurium TA98 at 0.312 to 5 mg/plate preincubated for 20 mins before addition in presence of liver S9 mixture; type: toxicity, organism-based; conditions: salmonella enterica subsp. enterica serovar typhimurium
# Method in brief: as §2
# Salmonella typhimurium [24] = assay: Mutagenic activity in Salmonella typhimurium TA100 at 0.312 to 5 mg/plate measured after incubation of upside down for 48 hrs in presence of liver S9 mixture; type: toxicity, organism-based; conditions: salmonella enterica subsp. enterica serovar typhimurium, s9, 48 h
# Method in brief: as §1
# Salmonella typhimurium [25] = assay: Mutagenic activity in Salmonella typhimurium TA98 at 0.312 to 5 mg/plate measured after incubation of upside down for 48 hrs in absence of liver S9 mixture; type: toxicity, organism-based; conditions: salmonella enterica subsp. enterica serovar typhimurium
# Method in brief: as §1
# L1210 [26] = assay: Antitumor activity against mouse L1210 cells xenografted in BDF-1 mouse assessed as increase in mean survival time at 1.5 mmol/kg, po qd for 2 weeks; type: functional
# Method in brief: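 Male BDF-1 mice inoculated intraperitoneally on day 0 with L1210 leukemia cells (1 × 10⁶/mL). Cells were kept in RPMI 1640 with 10% fetal bovine serum at 37 °C, 5% CO₂, subcultured once or twice weekly, and resuspended in PBS. Compounds were given orally, with maximum doses set from acute toxicity. Read-out was mean survival time versus untreated control.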
Compound,MST (L1210 [1]),Activity (Salmonella typhimurium [2]),Activity (Salmonella typhimurium [3]),Activity (Salmonella typhimurium [4]),MST (L1210 [5]),Activity (Salmonella typhimurium [6]),Activity (Salmonella typhimurium [7]),Activity (Salmonella typhimurium [8]),Activity (Salmonella typhimurium [9]),Activity (Salmonella typhimurium [10]),Activity (Salmonella typhimurium [11]),Activity (Salmonella typhimurium [12]),Activity (Salmonella typhimurium [13]),Activity (Salmonella typhimurium [14]),IC50 (NCI-H69),Activity (Salmonella typhimurium [15]),Activity (Salmonella typhimurium [16]),IC50 (HeLa),IC50 (MCF7),IC50 [20],also measured
C[C@H]1O[C@@H](n2cc(F)c(NC(=O)Oc3ccc([N+](=O)[O-])cc3)nc2=O)[C@@H]2OC(=O)O[C@@H]21,27.1 days,Non-toxic,Non-toxic,Non-toxic,23.4 days,Non-toxic,Non-toxic,Non-toxic,Non-toxic,Non-toxic,Non-toxic,Non-toxic,Non-toxic,Non-toxic,30 µg/mL,Non-toxic,Non-toxic,0.03 µg/mL,6 µg/mL,6 µg/mL,LD50 at 672 h [17]: 200 mg/kg; Activity (Salmonella typhimurium [18]): Non-toxic; Activity (Salmonella typhimurium [19]): Non-toxic; LD50 [21]: 2000 mg/kg; Activity (Salmonella typhimurium [22]): Non-toxic; Activity (Salmonella typhimurium [23]): Non-toxic; Activity (Salmonella typhimurium [24]): Non-toxic; Activity (Salmonella typhimurium [25]): Non-toxic
C[C@H]1O[C@@H](n2cc(F)c(NC(=O)Oc3ccc(Cl)cc3)nc2=O)[C@@H]2OC(=O)O[C@@H]21,26.3 days,,,,23.7 days,,,,,,,,,,3 µg/mL,,,0.006 µg/mL,30 µg/mL,3 µg/mL,LD50 at 672 h [17]: 200 mg/kg; LD50 [21]: 2000 mg/kg
CCCCCOC(=O)Nc1nc(=O)n([C@@H]2O[C@H](C)[C@H]3OC(=O)O[C@H]32)cc1F,,Non-toxic,Non-toxic,Non-toxic,,Non-toxic,Non-toxic,Non-toxic,Non-toxic,Non-toxic,Non-toxic,Non-toxic,Non-toxic,Non-toxic,180 µg/mL,Non-toxic,Non-toxic,0.08 µg/mL,80 µg/mL,140 µg/mL,MST (L1210 [26]): 17.3 days; Activity (Salmonella typhimurium [18]): Non-toxic; Activity (Salmonella typhimurium [19]): Non-toxic; Activity (Salmonella typhimurium [22]): Non-toxic; Activity (Salmonella typhimurium [23]): Non-toxic; Activity (Salmonella typhimurium [24]): Non-toxic; Activity (Salmonella typhimurium [25]): Non-toxic
CCCCCOC(=O)Nc1nc(=O)n([C@@H]2O[C@H](C)[C@@H](O)[C@H]2O)cc1F [CAPECITABINE],20.3 days,Non-toxic,Non-toxic,Non-toxic,19.6 days,Non-toxic,Non-toxic,Non-toxic,Non-toxic,Non-toxic,Non-toxic,Non-toxic,Non-toxic,Non-toxic,300 µg/mL,Non-toxic,Non-toxic,0.05 µg/mL,710 µg/mL,160 µg/mL,MST (L1210 [26]): 12.8 days; Activity (Salmonella typhimurium [18]): Non-toxic; Activity (Salmonella typhimurium [19]): Non-toxic; Activity (Salmonella typhimurium [22]): Non-toxic; Activity (Salmonella typhimurium [23]): Non-toxic; Activity (Salmonella typhimurium [24]): Non-toxic; Activity (Salmonella typhimurium [25]): Non-toxic
